Screening results: PubChem BioAssay, several laboratories
In the library only some 1.5% were active in any assay of this set; here they are far more common.
CRFR2-BP antag: CRF-BP/CRF-R2 complex antagonism; HEK293 CRF-R2/CRF-BP, CRF-induced calcium fluorescence; inhibition, % at 11.8 µM; 350,000 compounds, 0.59% hits;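 active = inhibition of the ligand-induced calcium signal above about 50% at the single tested concentration, limit read from the data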
SIRT5 inh: sirtuin-5 (human) deacylase inhibition | Purified SirT5, succinyl-peptide AMC, trypsin-coupled fluorescence | inhibition, % at 15 µM | 330,000 compounds, 1.1% hits | AID 652115; in the data active = inhibition above about 15%
Target sequence (Q9NXA8 whole entry, looked up): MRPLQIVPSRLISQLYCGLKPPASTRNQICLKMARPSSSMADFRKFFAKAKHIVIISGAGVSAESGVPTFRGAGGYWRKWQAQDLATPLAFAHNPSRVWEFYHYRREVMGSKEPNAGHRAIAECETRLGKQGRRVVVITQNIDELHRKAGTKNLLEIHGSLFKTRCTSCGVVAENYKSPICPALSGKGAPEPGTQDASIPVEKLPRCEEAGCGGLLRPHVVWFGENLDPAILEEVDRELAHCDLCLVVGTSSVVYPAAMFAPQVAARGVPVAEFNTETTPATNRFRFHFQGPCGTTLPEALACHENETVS
PKA-R1A activ: activates the PKA-R1A holoenzyme complex; PKA-R1A dissociation, Cy5-IP20 fluorescence polarization; scaled: DMSO 0%, 113 µM cGMP 100%; activation, % at 11.4 µM; 340,000 compounds, 0.083% hits; AID 504707;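 active = percent activation above the mean of all tested compounds plus 3 SD, cut at about 19% in these data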;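 also: higher means more PKAc released from R1A so a rise in polarization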
S100A4 inh HTS: inhibitors of human S100A4 binding to myosin IIA peptide | S100A4/TAMRA-MyoIIA peptide fluorescence polarization | 360,000 compounds, 0.14% hits | inhibition, % at 10.7 µM | AID 652163;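 active = mean inhibition of at least 70% across replicates, with every replicate also reaching that level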
Target sequence (P26447 whole entry, looked up): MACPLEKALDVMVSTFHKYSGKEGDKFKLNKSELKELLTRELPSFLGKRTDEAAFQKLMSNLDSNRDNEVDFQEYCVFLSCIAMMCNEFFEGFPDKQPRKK
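Material: human S100A4 monomer with TAMRA-labelled myosin IIA peptide; buffer or medium: HEPES pH 7.2 with CaCl2, KCl, NaCl, DTT, Triton; compound dosing: one concentration per compound; schedule: 5 min incubation before reading; benchmarks: neutral control DMSO, positive control TFP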
PKA-R2B activ: PKA-R2B complex activation; P22694+P31323; PKA-R2B holoenzyme dissociation, Cy5-IP20 fluorescence polarization; R2B truncated from residue 108, S112A mutant; 0% DMSO only, 100% 113 µM cGMP; activation, % at 11.4 µM; 340,000 compounds, 0.079% hits;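 active = activation above a cutoff set at the mean over all compounds plus 3 SD, cut at about 18% in these data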;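 also: higher means more holoenzyme dissociation and a rise in polarization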
The depositor's hits bear a star; / = not tested or not shown.

SMILES	CRFR2-BP antag	SIRT5 inh	PKA-R1A activ	S100A4 inh HTS	PKA-R2B activ
Cc1onc(-c2c(F)cccc2Cl)c1C(=O)N1CCN(c2ncc(Br)cn2)CC1	74*	-2	-9	0	-8
Cc1ccc(S(=O)(=O)N(C)C[C@@H]2Oc3c(NC(=O)Nc4ccc5c(c4)OCO5)cccc3C(=O)N([C@@H](C)CO)C[C@H]2C)cc1	/	10	/	4	/
COc1ccc(S(=O)(=O)N(C)C[C@H]2Oc3ccc(NC(=O)Nc4cccc5ccccc45)cc3CC(=O)N([C@H](C)CO)C[C@@H]2C)cc1	/	8	/	-8	/
COc1ccc2c3c([nH]c2c1)[C@H](CO)NCC31CN(C(=O)Cc2cccnc2)C1	/	/	/	-2	/
O=C(C1CCC1)N1CC(=O)N2[C@@H](CO)[C@@H](c3ccc(C4=CCCCC4)cc3)[C@@H]2C1	/	-19	/	14	/
Cc1ccc(S(=O)(=O)N(C)C[C@H]2OCCCC[C@H](C)Oc3ccc(NS(=O)(=O)c4ccccc4)cc3C(=O)N([C@H](C)CO)C[C@@H]2C)cc1	/	3	/	97*	/
CCS(=O)(=O)N1CC2(C1)[C@H](c1ccccc1)[C@H](CO)N2CCC(F)(F)F	/	6	/	-3	/
C[C@@H]1CN([C@H](C)CO)C(=O)Cc2cc(NS(C)(=O)=O)ccc2O[C@H]1CN(C)S(=O)(=O)c1cccs1	/	3	/	0	/
O=C(O)COc1ccccc1/C=N/NC(=O)CSc1nnc(SCc2cccc3ccccc23)s1	5	17*	-15	-16	2
COc1ccc(OC)c(CN2CCN(CCCc3ccccc3)C(CCO)C2)c1 (stereo not drawn)	5	-6	-4	10	-5
CC(C)(C)c1nc(CN2CCCCC2)cc(CN2CCCCC2)c1O	81*	/	6	/	-3
c1ccc(C2CN3CCSC3=N2)cc1 (stereo not drawn)	89*	0	8	2	4
CO[C@H]1CN(C)C(=O)c2cc(NC(=O)Nc3ccc(C(F)(F)F)cc3)ccc2OC[C@H](C)NC[C@H]1C	/	4	/	136*	/
C[C@@H]1CN([C@@H](C)CO)C(=O)c2cc(NC(=O)Nc3cccc4ccccc34)ccc2O[C@@H]1CN(C)S(=O)(=O)c1cn(C)cn1	/	2	/	7	/
C[C@H](CO)N1C[C@H](C)[C@H](CN(C)S(=O)(=O)c2ccc(Cl)cc2)OCCCC[C@H](C)Oc2ccc(NC(=O)Nc3ccc4c(c3)OCO4)cc2C1=O	/	21*	/	-5	/
CN(C)C(=O)c1ccc(-c2ccc([C@H]3[C@H](CO)N4CCCCN(CCC(F)(F)F)C[C@@H]34)cc2)cc1	/	33*	/	-1	/
C[C@H](CO)N1C[C@H](C)[C@@H](CN(C)S(=O)(=O)c2ccc(Cl)cc2)OCCCC[C@H](C)Oc2ccc(NC(=O)Nc3ccc4c(c3)OCO4)cc2C1=O	/	1	/	-1	/
COc1ccc(NC(=O)N2CC(=O)N3[C@H](C2)[C@@H](c2ccc(Br)cc2)[C@@H]3CO)cc1	/	-1	/	6	/
O=C(CC1C(=O)NCCN1CCCc1ccccc1)NCCc1ccccc1Cl (stereo not drawn)	3	15*	-9	-4	10
COc1cc(/C=C/C(=O)O)cc(S(=O)(=O)Nc2cc(Cl)c(Cl)cc2Cl)c1OC	-4	17*	-16	-19	-12
CC1CCN(S(=O)(=O)c2nnc(NC(=O)c3cccc(Cl)c3)s2)CC1	60*	-2	-2	0	2
COC(=O)c1ccc(CSc2nc3c(c(=O)n2-c2ccc(Br)cc2)SCC3)o1	61*	/	-10	/	-1
C[C@H]1CN([C@@H](C)CO)C(=O)c2cc(NC(=O)Cn3cnnn3)ccc2O[C@H]1CN(C)S(=O)(=O)c1ccc(F)cc1	/	11	/	-3	/
C[C@@H]1CCCCO[C@H](CN(C)S(=O)(=O)c2ccc(Cl)cc2)[C@@H](C)CN([C@H](C)CO)C(=O)c2cc(NC(=O)Nc3ccc(F)cc3)ccc2O1	/	16*	/	3	/
COc1ccc(S(=O)(=O)Nc2ccc3c(c2)C(=O)N([C@@H](C)CO)C[C@H](C)[C@@H](CN(C)S(=O)(=O)c2ccc(OC)cc2)O3)cc1	/	-1	/	-55	/
C[C@@H]1CN([C@H](C)CO)S(=O)(=O)c2ccc(C#CC3(O)CCCC3)cc2O[C@H]1CN(C)C(=O)c1cccnc1	/	27*	/	13	/
C[C@@H]1CCCCO[C@@H](CN(C)Cc2ccc3c(c2)OCO3)[C@H](C)CN([C@@H](C)CO)C(=O)c2cc(NC(=O)CCC(F)(F)F)ccc2O1	/	-3	/	1	/
CCOC(=O)C1CCN(C2=C(NS(=O)(=O)c3ccc(Br)cc3)C(=O)c3ccccc3C2=O)CC1	-9	23*	-3	0	-5
CC1(C(=O)Nc2cccc(C(F)(F)F)c2)Cc2c(-c3cccc(C(F)(F)F)c3)ccnc2O1 (stereo not drawn)	/	21*	/	3	/
